Experimental data gathered from unrelated publications.
Lines come from different studies, so protocols differ.
Cell line: IGROV-1
Effect on: cell growth or viability

SMILES | technique | tested at | time | measurement | result
COc1ccc(-c2ccc(-c3ccc(C(=N)N)nc3)s2)cc1Cl | SRB | – | – | GI50 | 1780 nM
COc1ccc(C(=O)/C=C/c2cccc3ccccc23)cc1S(N)(=O)=O | SRB | – | 48 h | GI50 | 2300 nM
COc1cc2c3cc1Oc1c(OC)c(OC)cc4c1[C@@H](Cc1ccc(O)c(c1)Oc1ccc(cc1)C[C@@H]3N(C)CC2)N(C)CC4 | – | – | 72 h | IC50 | 29600 nM
COc1ccc(-c2ccc(-c3ccc(C(=N)N)nc3)s2)cc1 | SRB | – | – | GI50 | 1840 nM
S=C([S][Au-][P+](CCCCCC[P+]([Au-][S]C(=S)n1cccn1)(c1ccccc1)c1ccccc1)(c1ccccc1)c1ccccc1)n1cccn1 | – | – | – | GI50 | 2260 nM
COc1ccc(C(=O)/C=C/c2ccc3c(c2)OCCO3)cc1S(N)(=O)=O | SRB | 10 µM | – | inhibition | 36%
COc1cccc(Oc2ccccc2NC(=O)CNC(=O)c2cccc3ccccc23)c1 | SRB | – | 48 h | GI50 | 1050 nM
Cc1cc(C)n(C(=S)[S][Au][PH](CCCCCC[PH]([Au][S]C(=S)n2nc(C)cc2C)(c2ccccc2)c2ccccc2)(c2ccccc2)c2ccccc2)n1 | – | – | – | GI50 | 1190 nM
